Calpain2 inh = calpain II (pig) inhibition; inhibition, % at 16 µM; hit rate 0.37% among 220,000; AID 1236; purified calpain II, fluorogenic peptide substrate, 30 min;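 active = inhibition above about 50%, limit read from the data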
RBBP9 inh = inhibitors of human serine hydrolase RBBP9 | AID 1515 | hit rate 0.2% among 220,000 | inhibition, % at 7.94 µM | recombinant RBBP9, FP-Rh probe fluorescence polarization;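 active = inhibition above the campaign mean of all tested compounds plus 3 SD, cut at about 14% in these data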;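 note: plate controls were DMSO wells with RBBP9 for no effect and wells lacking RBBP9 protein for full effect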
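System: RBBP9 protein / Quantity: 2.5 µM RBBP9 dispensing solution, before mixing / Also added: Serine-hydrolase probe FP-Rh, 375 nM pre-mixing / Dosing: 7.94 µM single dose, 0.794% DMSO / Timing: enzyme-compound preincubation 30 min, then probe labeling 45 min, 25 °C / Signal: FP readout at 525/598 nm / Controls: DMSO-treated enzyme wells and wells lacking RBBP9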
p47phox inh = blocks human p47phox regulatory protein of NADPH oxidases | inhibition, % at 24.7 µM | hit rate 0.53% among 220,000 | p47phox/p22phox peptide binding, fluorescence polarization, 2 h | AID 1274 | P14598;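 active = inhibition above about 30%, limit read from the data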;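 note: 0% = p47phox with labelled peptide and 100% = labelled peptide alone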
Target sequence (P14598 whole entry, looked up): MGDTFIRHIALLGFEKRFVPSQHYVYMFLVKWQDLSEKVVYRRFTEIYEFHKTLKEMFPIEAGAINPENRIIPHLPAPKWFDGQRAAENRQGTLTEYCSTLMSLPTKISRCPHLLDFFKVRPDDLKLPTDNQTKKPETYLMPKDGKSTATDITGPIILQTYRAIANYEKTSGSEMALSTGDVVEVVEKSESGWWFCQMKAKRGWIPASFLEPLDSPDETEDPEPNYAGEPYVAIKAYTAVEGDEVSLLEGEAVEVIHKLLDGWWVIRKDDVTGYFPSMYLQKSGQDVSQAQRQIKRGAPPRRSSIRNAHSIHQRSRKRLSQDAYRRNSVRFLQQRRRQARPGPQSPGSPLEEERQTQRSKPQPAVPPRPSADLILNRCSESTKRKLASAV
Furin inhibitor = inhibitors of human furin; P09958; purified furin, fluorogenic substrate cleavage; inhibition, % at 20 µM or 30 µM; hit rate 0.061% among 220,000; in the data active = inhibition above about 25%
* marks the source's active call; other numbers are inactive results; i = inactive; · = no result given. Compounds with a hit are over-represented: about 1.1% of the library has one in this group of screens.

SMILES	Calpain2 inh	RBBP9 inh	p47phox inh	Furin inhibitor
CN(C)CCNC(=O)/C(=C/c1ccc(-c2ccc(Cl)cc2Cl)o1)NC(=O)c1ccccc1	-45.7	-9.8	31.8*	1.6
CCN(CC)C(=O)NCc1c(C)cc(C)cc1C	-7.1	-4.5	-6.9	-39.0
O=C1C(c2ccccc2)SC(=Nc2ccccc2)N1S(=O)(=O)c1ccccc1 (stereo not drawn)	53.9*	-1.4	-11.4	-6.0
O=S(=O)(Cc1ccccc1)Cc1cnc(Cl)s1	-8.0	5.8	2.6	-24.2
O=C(Nc1nnc(C2=COCCO2)o1)c1ccc(Cl)cc1	-6.6	-8.2	-11.9	-15.8
CC(C)N(Cc1nc(-c2ccccc2)no1)C(=O)CCCN1C(=O)c2ccccc2C1=O	64.4*	-1.7	6.3	-13.7
CCn1c(Cc2c(C)[nH]c3ccccc23)nnc1SCC(=O)NCc1ccco1	-27.6	-4.7	-1.9	-18.8
COc1ccc(-c2cc(C(=O)NCc3cccnc3)no2)cc1OC	7.3	-6.0	1.8	-4.5
CC(C)OC(=O)CSc1nnc(COc2ccc([N+](=O)[O-])cc2)n1C	51.7*	-6.3	0.5	-8.6
COCCNC(=O)/C(C#N)=C/c1ccc(OC(=O)c2cccs2)c(OC)c1	21.8	-4.5	113.4*	-1.2
COC(=O)c1sc2nc(CN3CCN(c4ccc(OC)cc4)CC3)[nH]c(=O)c2c1C	16.1	-2.4	-67.9	-22.3
CC(=O)Nc1ccc(O)c(-c2nc3ccccc3s2)c1	i	-2.4	-13.8	-14.5
CC1Cc2cc(/C(O)=C3/C(=O)C(=O)N(CCCn4ccnc4)C3c3cccnc3)ccc2O1 (stereo not drawn)	17.3	-4.0	-12.0	-25.8
Cc1ccc(C2CC(=O)c3cnc(N4CCc5ccccc5C4)nc3C2)cc1 (stereo not drawn)	21.0	-4.9	-11.3	-1.4
Nc1n[nH]c(N)c1N=Nc1ccccc1	0.2	0.9	-6.6	-13.0
COC(=O)c1ccccc1NC(=O)/C=N/O	-22.2	4.2	-17.2	-16.4
Cc1nn(Cc2ccccc2)c(C)c1C(=O)NCCN1C(=O)S/C(=C\c2ccccc2)C1=O	-26.1	-3.6	30.2*	-2.5
O=C1COc2ccc(N3C(=O)c4ccccc4C3=O)cc2N1	2.7	0.2	-11.6	-15.1
Cn1nccc1C(=O)Nc1ccccc1C(=O)O	11.6	-4.4	177.7*	-18.2
Cc1cccc(OCCC(=O)Nc2ccc(S(=O)(=O)N3CCCC3)cc2)c1	-25.1	-5.4	-9.3	-21.7
O=C(CCCCCN1C(=O)c2ccccc2C1=O)Nc1ccc(S(=O)(=O)N2CCCCC2)cc1	53.4*	-10.1	-13.1	-28.1
Cc1ccc(-c2cc(C(=O)NCc3cccnc3)no2)cc1	30.1	1.8	-0.4	25.1*
O=C(CN1C(=O)/C(=C/c2cccc(Br)c2)SC1=S)NC1=NCCS1	83.8*	-6.3	-178.4	-3.1
Cc1ccc(NC2=C/C(=N/S(=O)(=O)c3cccs3)c3ccccc3C2=O)cc1C	50.1*	-2.8	36.1*	-13.8
CC(C)[C@H](NC(=O)[C@H](CCCN=C(N)N)NC(=O)NC(Cc1ccccc1)C(=O)O)C(=O)NC(C=O)CCCN=C(N)N (stereo partly drawn)	51.1*	-6.3	13.8	-6.6
SMILES	Calpain2 inh	RBBP9 inh	p47phox inh	Furin inhibitor
CCCCC1C2C(=O)N(c3ccc(C)cc3)C(=O)C2ON1c1ccccc1 (stereo not drawn)	-5.1	3.0	-8.2	-23.6
CCCCCc1nnc(NC(=O)C2CCCO2)s1 (stereo not drawn)	-15.0	1.9	-12.9	34.1*
CCC1=NN(C(=O)Cc2ccc(OC)c(OC)c2)C(O)(C(F)(F)F)C1 (stereo not drawn)	-2.5	-2.4	6.6	-14.8
Cc1ccc(C)c(OCCCC(=O)Nc2nccs2)c1	69.1*	-4.1	-15.2	-14.7
CCCCNC(=O)Oc1c(Br)cc2sc(=O)oc2c1Br	-6.4	21.2*	2.5	-22.9
O=C(Nc1cccc(-c2csc(Nc3cccc(C(F)(F)F)c3)n2)c1)c1cc([N+](=O)[O-])cc(C(F)(F)F)c1	-84.8	·	4.3	-17.4
O=C(Cc1ccc(Cl)cc1)Nc1ncc([N+](=O)[O-])s1	77.2*	1.4	-1.8	-11.1
CN1CCN(CCCNC(=O)c2ccc(/C=C3\Sc4ccccc4N(Cc4ccccc4F)C3=O)cc2)CC1	-73.2	-8.6	86.4*	-1.3
CCCOc1ccc(NC(=O)CC2Nc3ccccc3NC2=O)cc1 (stereo not drawn)	-31.1	0.7	-4.4	-17.6
On1onc2c3cc(-c4ccccc4)nc3ccc21	82.5*	12.8	0.6	-23.2
O=C(NC1CCCCC1)C(c1ccc(F)cc1)N(CCc1ccccc1)C(=O)CN1C(=O)c2ccccc2S1(=O)=O (stereo not drawn)	15.3	-4.1	31.2*	-14.8
CSc1nc(Oc2ccc3ccccc3c2)c2sccc2n1	27.8	2.6	-7.0	-13.4

Compound activity: PubChem, several laboratories
